One series deals with 5-HT2B receptor (Homo sapiens, UniProt P41595). Description: Displacement of [3H]-LSD from recombinant human 5-HT2BR expressed in HEK cell membranes at 10 uM after 90 mins by scintillation counting method relative to control. The settings on record: probe [3H]-LSD.
Series [1] has as its target 5-hydroxytryptamine receptor 1D (Homo sapiens) (UniProt P28221). Description: Displacement of [3H]-GR125743 from recombinant human 5-HT1DR expressed in HEKT cell membranes at 10 uM after 90 mins by scintillation counting method relative to control.
The nature of series [2]: Terminal half life in Sprague-Dawley rat at 5 mg/kg, iv administered as single dose. The series is classed as ADME, organism-based. The conditions noted are these: in vivo.
The target of series [3] is 5-hydroxytryptamine receptor 2A (Homo sapiens, UniProt P28223). The series is described as follows: Positive allosteric modulation of human 5-HT2AR expressed in CHO cells assessed as increase in 5-HT-induced intracellular calcium release at 0.000001 to 1 uM preincubated for 15 mins followed by 5-HT addition by calcium-4 dye based FLIPR assay. The series is classed as cell-based. The procedure, abridged: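 Human 5-HT2AR-CHO cells, same calcium assay: Calcium 4 dye with probenecid. Compound (1 pM, 1 nM, 1 μM) was given 15 min before a 5-HT concentration–response (10 pM–10 μM). Peak fluorescence was fit by 4-parameter regression.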

Series [4] in a line: AUC (0 to infinity) in Sprague-Dawley rat at 10 mg/kg, po administered as single dose. The settings on record: in vivo. More on the design: dose 10 mg/kg, time infinity, route oral. Type of series: ADME, organism-based.
Series [5] has as its system Rattus norvegicus. Description: Increase in WAY163909-induced suppression of spontaneous locomotor activity in Sprague-Dawley rat assessed as reduction in total vertical activity at 5 mg/kg, ip cotreated with WAY163909 at 15 mins post 5-HT2C antagonist SB242084 treatment measured for 30 mins. The series is classed as functional, organism-based. The procedure, abridged: (§1)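 Rats (n = 9–10/group) received SB242084 (1 mg/kg ip) or vehicle (8% 2-hydroxypropyl-β-cyclodextrin) 15 min before ip WAY163909 (1 mg/kg) plus compound (5 mg/kg). They were placed in monitors immediately; ambulations and vertical activity were totalled over 30 min. Analysis: ANOVA with Bonferroni comparisons.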

The nature of series [6]: Clearance in Sprague-Dawley rat at 5 mg/kg, iv administered as single dose. The conditions noted are these: in vivo. Type of series: ADME, organism-based.
In series [7] the test system is Rattus norvegicus. The series is described as follows: Increase in WAY163909-induced suppression of spontaneous locomotor activity in Sprague-Dawley rat assessed as reduction in total vertical activity at 5 mg/kg, ip administered as single dose measured for 30 mins. The series is classed as functional, organism-based. In outline:
as §1

For series [8], the target named is T1, 5-hydroxytryptamine receptor 2C (Homo sapiens) (UniProt P28335).
T1 sequence (whole entry): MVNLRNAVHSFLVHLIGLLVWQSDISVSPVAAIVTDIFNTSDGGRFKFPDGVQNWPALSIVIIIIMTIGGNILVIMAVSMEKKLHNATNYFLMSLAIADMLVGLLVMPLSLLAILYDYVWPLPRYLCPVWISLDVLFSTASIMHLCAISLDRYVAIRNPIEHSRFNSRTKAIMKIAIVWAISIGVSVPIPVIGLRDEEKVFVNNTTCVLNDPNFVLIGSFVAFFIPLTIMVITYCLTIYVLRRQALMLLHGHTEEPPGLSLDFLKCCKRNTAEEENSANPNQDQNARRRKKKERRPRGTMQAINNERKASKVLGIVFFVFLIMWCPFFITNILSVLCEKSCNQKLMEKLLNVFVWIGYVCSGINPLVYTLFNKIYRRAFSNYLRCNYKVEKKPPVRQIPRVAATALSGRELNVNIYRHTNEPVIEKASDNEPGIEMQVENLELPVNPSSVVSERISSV
Description: Positive allosteric modulation of human 5-HT2CR expressed in CHO cells assessed as 5-HT-induced intracellular calcium release at 1 nM preincubated for 15 mins followed by 5-HT addition by calcium-4 dye based FLIPR assay (reference value: 100%). Type of series: functional, cell-based. The procedure, abridged:
(§2)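 CHO cells stably expressing human unedited INI 5-HT2CR were plated, serum-starved 3 h, then loaded with Calcium 4 dye plus 2.5 mM probenecid (60 min 37 °C, then 15 min RT). Compound (1 nM) was added; the read after this addition gave intrinsic agonism. 5-HT (10 pM–10 μM) followed 15 min later. FLIPR-TETRA: 10 s baseline, 1 s reads for 120 s after compound and 360 s after 5-HT. Emax came from 4-parameter fits, ≥3 biological replicates in triplicate.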

Series [9] concerns Rattus norvegicus. Description: Effect on inactive lever presses in Sprague-Dawley rat at 1 mg/kg, ip administered as single dose 15 mins prior to self administration of cocaine. The series is classed as organism-based. The settings on record: in vivo, 0.25 h. The procedure, abridged: (§3)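 Catheterized male Sprague–Dawley rats self-administered cocaine (0.75 mg/kg/infusion iv, each paired with light/pump cue) in 14 daily 180 min sessions, reaching FR5 stability. After 24 h they received saline (1 mL/kg ip) or compound (1 mg/kg ip) 15 min before a cue reactivity test.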

For series [10], the target named is 5-hydroxytryptamine receptor 1E (Homo sapiens) (UniProt P28566). Description: Displacement of [3H]-5-HT from recombinant human 5-HT1ER expressed in HEK cell membranes at 10 uM after 90 mins by scintillation counting method relative to control.
The target in series [11] is T1, 5-hydroxytryptamine receptor 2C (Homo sapiens). Description: Positive allosteric modulation of human 5-HT2CR expressed in CHO cells assessed as increase in 5-HT-induced intracellular calcium release at 0.000001 to 1 uM preincubated for 15 mins followed by 5-HT addition by calcium-4 dye based FLIPR assay. The series is classed as functional, cell-based. In outline: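 CHO cells stably expressing human unedited (INI) 5-HT2CR, passages 6–16, grown at 37 °C in medium with 5% FBS and hygromycin. Plated cells were serum-starved 3 h, then loaded 60 min at 37 °C plus 15 min at room temperature with Calcium 4 dye and 2.5 mM probenecid in HBSS pH 7.4. Compound (1 pM, 1 nM, 1 μM) was added 15 min before 5-HT (10 pM–10 μM), and fluorescence peak height was read.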

The test system of series [12] is Rattus norvegicus. Description: Reduction in cocaine cue reactivity in Sprague-Dawley rat assessed as decrease in active lever presses at 1 mg/kg, ip administered as single dose 15 mins prior to self administration of cocaine. Type of series: functional, organism-based. In outline: as §3
Series [13] addresses 5-hydroxytryptamine receptor 5A (Homo sapiens) (UniProt P47898). Description: Displacement of [3H]-LSD from recombinant human 5-HT5AR expressed in Flp-IN CHO cell membranes at 10 uM after 90 mins by scintillation counting method relative to control.
In series [14] the target is T1, 5-hydroxytryptamine receptor 2C (Homo sapiens). The series is described as follows: Intrinsic agonist activity at human 5-HT2CR expressed in CHO cells assessed as induction of intracellular calcium release at 1 nM incubated for 15 mins measured every 1 sec for 120 secs by calcium-4 dye based FLIPR assay. Type of series: functional, cell-based. In outline: as §2

The subject of another series is CHO. Description: Cytotoxicity against CHO cells at 0.1 to 1000 nM after 1 hrs by LDH release assay. Type of series: cell-based, Cricetulus griseus. The conditions noted are these: chinese hamster, 1 µM. The procedure, abridged:
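Lactate dehydrogenase release assay for cytotoxicity, compounds tested at 0.1 nM and 1 μM.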

Series [15] addresses 5-hydroxytryptamine receptor 3A (Homo sapiens) (UniProt P46098). Description: Displacement of [3H]-LY278584 from recombinant human 5-HT3R expressed in HEK cell membranes at 10 uM after 90 mins by scintillation counting method relative to control.

Each structure is given as a SMILES string. Activity calls are given as the source filed them. The calls are words filed in the database; no cut-off is given here.

Sequence of 5-HT2B receptor (P41595 whole entry): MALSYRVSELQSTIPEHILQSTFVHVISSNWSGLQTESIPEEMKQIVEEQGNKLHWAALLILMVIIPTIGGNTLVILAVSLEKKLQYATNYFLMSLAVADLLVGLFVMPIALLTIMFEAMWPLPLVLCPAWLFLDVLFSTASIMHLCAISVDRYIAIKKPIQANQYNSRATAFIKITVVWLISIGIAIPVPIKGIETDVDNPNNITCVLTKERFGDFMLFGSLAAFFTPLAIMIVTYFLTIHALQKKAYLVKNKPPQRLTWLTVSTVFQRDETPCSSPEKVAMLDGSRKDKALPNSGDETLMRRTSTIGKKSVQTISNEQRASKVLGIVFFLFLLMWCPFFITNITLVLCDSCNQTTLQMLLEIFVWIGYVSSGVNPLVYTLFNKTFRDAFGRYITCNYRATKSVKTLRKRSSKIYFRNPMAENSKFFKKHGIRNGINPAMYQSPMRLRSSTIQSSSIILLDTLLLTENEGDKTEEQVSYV
Sequence of 5-hydroxytryptamine receptor 1E (Homo sapiens) (P28566 whole entry): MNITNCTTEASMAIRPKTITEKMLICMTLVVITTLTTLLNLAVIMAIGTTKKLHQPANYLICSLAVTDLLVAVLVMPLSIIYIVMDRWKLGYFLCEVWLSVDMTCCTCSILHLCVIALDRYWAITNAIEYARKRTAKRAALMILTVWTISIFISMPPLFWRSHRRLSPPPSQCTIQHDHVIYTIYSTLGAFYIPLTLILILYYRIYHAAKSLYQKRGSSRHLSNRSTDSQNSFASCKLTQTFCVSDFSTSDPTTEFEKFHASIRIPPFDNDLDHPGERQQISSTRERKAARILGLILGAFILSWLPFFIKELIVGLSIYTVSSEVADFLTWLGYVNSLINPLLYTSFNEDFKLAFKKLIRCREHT
Sequence of 5-hydroxytryptamine receptor 1D (Homo sapiens) (P28221 whole entry): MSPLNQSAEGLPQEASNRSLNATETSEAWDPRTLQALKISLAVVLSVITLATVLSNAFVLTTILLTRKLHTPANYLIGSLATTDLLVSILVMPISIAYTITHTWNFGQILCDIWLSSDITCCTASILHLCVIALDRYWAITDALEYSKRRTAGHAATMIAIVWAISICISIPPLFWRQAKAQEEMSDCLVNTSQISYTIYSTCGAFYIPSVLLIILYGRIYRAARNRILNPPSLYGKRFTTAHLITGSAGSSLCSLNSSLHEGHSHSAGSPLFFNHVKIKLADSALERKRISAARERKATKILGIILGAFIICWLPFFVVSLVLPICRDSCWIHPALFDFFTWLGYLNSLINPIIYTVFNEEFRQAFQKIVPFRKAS
Sequence of 5-hydroxytryptamine receptor 2A (P28223 whole entry): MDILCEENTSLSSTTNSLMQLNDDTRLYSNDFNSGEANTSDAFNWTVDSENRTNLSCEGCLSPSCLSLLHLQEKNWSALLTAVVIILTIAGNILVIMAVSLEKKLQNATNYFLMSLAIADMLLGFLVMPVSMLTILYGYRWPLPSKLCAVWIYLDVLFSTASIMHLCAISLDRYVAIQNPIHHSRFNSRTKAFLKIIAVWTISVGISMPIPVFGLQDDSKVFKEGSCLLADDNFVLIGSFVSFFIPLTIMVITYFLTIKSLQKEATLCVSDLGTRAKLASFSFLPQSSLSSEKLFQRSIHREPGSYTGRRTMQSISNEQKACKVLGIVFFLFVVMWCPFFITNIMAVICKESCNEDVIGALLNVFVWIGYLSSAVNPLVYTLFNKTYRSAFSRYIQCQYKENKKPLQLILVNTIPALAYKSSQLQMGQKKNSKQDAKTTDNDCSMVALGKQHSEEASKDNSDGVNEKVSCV
Sequence of 5-hydroxytryptamine receptor 3A (Homo sapiens) (P46098 whole entry): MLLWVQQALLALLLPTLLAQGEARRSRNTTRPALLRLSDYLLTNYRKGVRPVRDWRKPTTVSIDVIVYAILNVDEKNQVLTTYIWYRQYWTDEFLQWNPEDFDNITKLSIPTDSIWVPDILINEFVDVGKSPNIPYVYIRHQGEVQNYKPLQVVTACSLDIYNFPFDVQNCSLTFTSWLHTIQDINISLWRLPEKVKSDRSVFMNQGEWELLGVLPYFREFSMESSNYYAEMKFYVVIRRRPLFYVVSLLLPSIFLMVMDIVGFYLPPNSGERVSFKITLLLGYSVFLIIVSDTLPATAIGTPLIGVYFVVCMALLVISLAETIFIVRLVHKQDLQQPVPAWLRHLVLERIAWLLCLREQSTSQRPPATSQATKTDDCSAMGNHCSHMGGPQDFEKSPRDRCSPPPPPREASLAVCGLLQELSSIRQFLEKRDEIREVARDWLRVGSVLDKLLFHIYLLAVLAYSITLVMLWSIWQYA
Sequence of 5-hydroxytryptamine receptor 5A (Homo sapiens) (P47898 whole entry): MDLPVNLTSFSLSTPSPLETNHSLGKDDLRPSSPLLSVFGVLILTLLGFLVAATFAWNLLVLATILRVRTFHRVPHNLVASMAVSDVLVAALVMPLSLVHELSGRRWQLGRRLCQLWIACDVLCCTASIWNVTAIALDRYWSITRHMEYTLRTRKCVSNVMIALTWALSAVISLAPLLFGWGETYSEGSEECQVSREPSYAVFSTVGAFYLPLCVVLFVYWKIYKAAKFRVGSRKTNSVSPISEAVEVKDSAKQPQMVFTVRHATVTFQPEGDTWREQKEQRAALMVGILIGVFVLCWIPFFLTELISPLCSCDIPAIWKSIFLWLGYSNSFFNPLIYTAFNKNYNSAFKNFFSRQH

As to `CCCCCCCCCCC[C@@H]1CCN[C@H](C(=O)NCC(O)CO)C1` (relative stereo), the inhibition at 1.5 h, 10 µM at 5-HT2B receptor stood at 15.1%. In addition, the inhibition was 5.5% in [1], 0.7% in [10], 17.2% in [13] and 27% in series [15]. Moreover, the “beta t1/2” value in [2] was 6.59 h. Besides, the Activity entry is “Not Active” in series [3], “Non-Toxic” in the series on Rattus norvegicus [9] and “Non-Toxic” in the series with CHO. The AUC in series [4] was 737 ng·h/mL. For the same molecule, the result (in the series with Rattus norvegicus [5]; in the series on Rattus norvegicus [7]; in series [11]; with Rattus norvegicus [12]) was Active. The molecule further came in with a CL in [6] of 89.5 mL/min/kg. In series [8], the Emax was 123%. Further, the result in series [14] was inactive.

The record behind these values is ChEMBL document CHEMBL4308830, “Design, Synthesis, and Characterization of 4-Undecylpiperidine-2-carboxamides as Positive Allosteric Modulators of the Serotonin (5-HT) 5-HT2C Receptor” (J Med Chem, 2018).
